Legend:
[1] = molecular target: T1, Opioid receptors; mu & delta (Homo sapiens) (UniProt P41143+P35372); assay: Selectivity ratio as the ratio of IC50 ratio of delta receptor to that of mu receptor.; assay type: functional
Procedure, shortened: (§1)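 Each selectivity value is the delta IC50 ratio from mouse vas deferens (DADLE, 100 nM antagonist, 30 min) divided by the kappa (ethylketazocine) or mu (morphine) IC50 ratio from guinea pig ileum. A value of 1 was used wherever an IC50 ratio was below 1.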

[2] = molecular target: Delta-type opioid receptor (Mus musculus) (UniProt P32300); assay: Antagonistic activity against opioid delta receptor in mouse vas deferens after 30 min incubation. Preparation was washed (5x) with buffer after incubation with antagonist.; assay type: functional, tissue-based
Procedure, shortened: (§2)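 Electrically stimulated mouse vas deferens with DADLE as the delta agonist. Antagonist at 100 nM was incubated for the stated time (10, 30 or 60 min). The preparation was then washed 5 times with buffer before agonist IC50 was measured. Result is the IC50 ratio, agonist IC50 with antagonist over control IC50.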

[3] = molecular target: Kappa-type opioid receptor (Cavia porcellus) (UniProt P41144); assay: Antagonistic activity against Opioid receptor kappa 1 in guinea pig ileum assay; assay type: functional, tissue-based
Procedure, shortened: (§3)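 Electrically stimulated guinea pig ileum. Antagonist present at 100 nM during a 30 min incubation. Agonists were morphine (mu) and ethylketazocine (kappa). Antagonism was expressed as IC50 ratio: agonist IC50 with antagonist divided by control IC50.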

[4] = molecular target: Delta-type opioid receptor (Mus musculus) (UniProt P32300); assay: Antagonistic activity against opioid delta receptor in mouse vas deferens after 30 min. IC50 ratio determined without washing (prewash).; assay type: functional
Procedure, shortened: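 Electrically stimulated mouse vas deferens with DADLE as the delta agonist. Antagonist at 100 nM was incubated for 30 min. Agonist IC50 was measured directly without washing. Result is the IC50 ratio versus control agonist IC50.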

[5] = molecular target: T2, Opioid receptors; delta & kappa (Homo sapiens) (UniProt P41145+P41143); assay: Selectivity ratio as the ratio of IC50 ratio of delta receptor to that of kappa receptor.; assay type: functional; procedure, shortened: as §1
[6] = molecular target: Mu-type opioid receptor (Cavia porcellus) (UniProt P97266); assay: Antagonistic activity against Opioid receptor mu 1 in guinea pig ileum assay; assay type: functional, tissue-based; procedure, shortened: as §3
[7] = molecular target: Delta-type opioid receptor (Mus musculus) (UniProt P32300); assay: Tested […] for antagonistic activity against opioid delta receptor in mice at incubation time of 60 minutes. Preparation was washed (5x) with buffer after incubation with antagonist.; assay type: functional
[8] = molecular target: Delta-type opioid receptor (Mus musculus) (UniProt P32300); assay: Antagonistic activity against opioid delta receptor in mouse vas deferens after 10 minutes. Preparation was washed (5x) with buffer after incubation with antagonist.; assay type: functional, tissue-based; procedure, shortened: as §2
[9] = molecular target: Mu-type opioid receptor (Cavia porcellus, UniProt P97266); assay: Tested for binding affinity against mu opioid receptor using [3H]DAMGO as a radioligand in the guinea pig brain membranes.; assay type: cell membranes
Procedure, shortened: (§4)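 Radioligand competition in guinea pig brain membranes. Kappa sites were labelled with [3H]U69593 and mu sites with [3H]DAMGO. Delta1 sites used [3H]DPDPE and delta2 sites used [3H]DSLET, both in the presence of 100 nM unlabelled DAMGO. Results are reported as Ki.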

[10] = molecular target: Kappa-type opioid receptor (Cavia porcellus, UniProt P41144); assay: Tested for binding affinity against Opioid receptor kappa 1 using [3H]U-69593 as a radioligand in the guinea pig brain membranes.; assay type: cell membranes; procedure, shortened: as §4
[11] = system: Mus musculus; assay: Tested in vivo for antagonistic activity against antinociceptive effect of icv-administered DSLET in mice at 24 hr; assay type: functional
Procedure, shortened: (§5)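 Mice were pretreated icv with antagonist at 5 nmol. Antinociception from icv DPDPE (delta1) or DSLET (delta2) was measured 1.5 or 24 h later. ED50 ratio is pretreated ED50 over control ED50. Selectivity is the DSLET ED50 ratio divided by the DPDPE ED50 ratio.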

[12] = molecular target: T2, Opioid receptors; delta & kappa (Homo sapiens); assay: Selectivity ratio as ratio of Ki value towards kappa receptor to that of delta-1 receptor.; assay type: protein assay
[13] = system: Mus musculus; assay: Tested in vivo for antagonistic activity against antinociceptive effect of icv-administered DPDPE in mice at 1.5 hr; assay type: functional; procedure, shortened: as §5
[14] = molecular target: T1, Opioid receptors; mu & delta (Homo sapiens); assay: Selectivity ratio as ratio of Ki value towards mu receptor to that of delta-1 receptor.; assay type: protein assay
[15] = system: Mus musculus; assay: Tested in vivo for antagonistic activity against antinociceptive effect of icv-administered DSLET in mice at 1.5 hr; assay type: functional; procedure, shortened: as §5
[16] = molecular target: Delta-type opioid receptor (Homo sapiens) (UniProt P41143); assay: Selectivity ratio as ratio of ED50 value against delta-2 receptor to that delta-1 receptor after 1.5 administration.; assay type: functional, organism-based; procedure, shortened: as §5
[17] = system: Mus musculus; assay: Tested in vivo for antagonistic activity against antinociceptive effect of icv-administered DPDPE in mice at 24 hr; assay type: functional; procedure, shortened: as §5
[18] = molecular target: Delta-type opioid receptor (Homo sapiens) (UniProt P41143); assay: Selectivity ratio as ratio of ED50 value against delta-2 receptor to that delta-1 receptor after hours of administration,; assay type: functional, organism-based; procedure, shortened: as §5

Chain of Delta-type opioid receptor (Mus musculus) (P32300 whole entry): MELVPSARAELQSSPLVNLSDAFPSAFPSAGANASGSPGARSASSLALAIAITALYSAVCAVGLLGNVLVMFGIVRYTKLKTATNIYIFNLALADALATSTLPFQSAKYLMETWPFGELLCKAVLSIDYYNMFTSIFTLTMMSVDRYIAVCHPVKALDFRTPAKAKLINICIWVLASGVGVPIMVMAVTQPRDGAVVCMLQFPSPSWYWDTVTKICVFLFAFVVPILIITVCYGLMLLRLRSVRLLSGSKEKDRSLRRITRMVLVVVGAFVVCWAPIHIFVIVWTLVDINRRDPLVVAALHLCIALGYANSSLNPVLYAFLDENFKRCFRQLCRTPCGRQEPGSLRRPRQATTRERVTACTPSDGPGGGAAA
T1 sequence (P35372 whole entry, looked up): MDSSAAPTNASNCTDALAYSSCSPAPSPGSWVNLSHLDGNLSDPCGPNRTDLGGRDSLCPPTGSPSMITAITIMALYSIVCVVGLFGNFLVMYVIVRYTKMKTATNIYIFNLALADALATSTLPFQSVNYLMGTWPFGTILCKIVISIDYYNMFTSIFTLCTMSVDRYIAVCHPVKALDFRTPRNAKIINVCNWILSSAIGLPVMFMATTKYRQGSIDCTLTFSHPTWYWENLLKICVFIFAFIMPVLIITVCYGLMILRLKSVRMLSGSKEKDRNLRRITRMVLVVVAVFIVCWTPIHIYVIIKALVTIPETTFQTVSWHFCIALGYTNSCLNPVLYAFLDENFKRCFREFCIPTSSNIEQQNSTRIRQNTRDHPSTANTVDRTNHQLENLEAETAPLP
T1 sequence (P41143 whole entry, looked up): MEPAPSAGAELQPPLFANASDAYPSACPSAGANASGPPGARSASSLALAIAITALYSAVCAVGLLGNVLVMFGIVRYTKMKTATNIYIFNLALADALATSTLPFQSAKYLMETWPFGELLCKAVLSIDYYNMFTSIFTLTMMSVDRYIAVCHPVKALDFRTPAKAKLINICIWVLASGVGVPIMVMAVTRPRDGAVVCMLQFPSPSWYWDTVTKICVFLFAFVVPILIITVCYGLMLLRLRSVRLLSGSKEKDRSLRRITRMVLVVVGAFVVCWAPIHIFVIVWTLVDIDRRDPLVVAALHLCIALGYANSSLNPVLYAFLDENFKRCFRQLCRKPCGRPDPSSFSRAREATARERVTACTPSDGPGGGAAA
Chain of Kappa-type opioid receptor (Cavia porcellus) (P41144 whole entry): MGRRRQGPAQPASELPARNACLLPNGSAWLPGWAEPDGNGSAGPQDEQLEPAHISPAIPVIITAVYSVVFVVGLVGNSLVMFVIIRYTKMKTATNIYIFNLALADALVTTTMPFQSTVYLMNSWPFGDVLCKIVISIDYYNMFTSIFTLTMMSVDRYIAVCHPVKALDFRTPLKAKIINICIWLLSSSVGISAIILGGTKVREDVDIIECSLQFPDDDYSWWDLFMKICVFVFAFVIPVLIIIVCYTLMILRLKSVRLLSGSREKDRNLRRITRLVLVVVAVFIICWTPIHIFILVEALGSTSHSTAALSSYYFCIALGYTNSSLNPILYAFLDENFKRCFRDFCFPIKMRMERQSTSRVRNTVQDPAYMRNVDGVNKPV
Chain of Kappa-type opioid receptor (P41144 whole entry): as above
Chain of Mu-type opioid receptor (P97266 whole entry): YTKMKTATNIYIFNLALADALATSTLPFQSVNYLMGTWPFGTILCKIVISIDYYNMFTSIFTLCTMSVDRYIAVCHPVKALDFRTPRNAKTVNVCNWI
Chain of Mu-type opioid receptor (Cavia porcellus) (P97266 whole entry): as above
T2 sequence (P41143 whole entry, looked up): as the sequence (P41143 whole entry, looked up) above
T2 sequence (P41145 whole entry, looked up): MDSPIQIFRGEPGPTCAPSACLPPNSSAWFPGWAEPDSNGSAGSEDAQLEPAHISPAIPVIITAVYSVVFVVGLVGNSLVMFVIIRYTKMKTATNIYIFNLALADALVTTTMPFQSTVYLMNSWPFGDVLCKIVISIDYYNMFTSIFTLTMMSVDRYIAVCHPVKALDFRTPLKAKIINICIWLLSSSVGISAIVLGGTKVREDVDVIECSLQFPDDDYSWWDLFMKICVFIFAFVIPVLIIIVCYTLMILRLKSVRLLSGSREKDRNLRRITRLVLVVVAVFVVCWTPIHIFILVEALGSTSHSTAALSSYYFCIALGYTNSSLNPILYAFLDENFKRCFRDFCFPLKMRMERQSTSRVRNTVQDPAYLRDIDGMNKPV
Chain of Delta-type opioid receptor (Homo sapiens) (P41143 whole entry): as the sequence (P41143 whole entry, looked up) above

Structure (SMILES): CC(=O)Nc1ccccc1Cn1c2c(c3ccccc31)C[C@@]1(O)C3Cc4ccc(O)c5c4C1(CCN3CC1CC1)[C@H]2O5 (some centres not stated)
- Selectivity [1]: 29
- IC50 ratio [2]: 10
- IC50 ratio [3]: 1.3
- IC50 ratio [4]: 54
- Selectivity [5]: 42
- IC50 ratio [6]: 1.9

Structure (SMILES): CC(=O)Nc1ccc(Cn2c3c(c4ccccc42)C[C@@]2(O)C4Cc5ccc(O)c6c5C2(CCN4CC2CC2)[C@H]3O6)cc1 (some centres not stated)
- IC50 ratio [7]: 7.1
- IC50 ratio [8]: 1.6
- Selectivity [1]: 31
- IC50 ratio [2]: 3.1
- IC50 ratio [3]: 0.2
- IC50 ratio [4]: 31
- Selectivity [5]: 31
- IC50 ratio [6]: 0.9

Structure (SMILES): O=C(CI)Nc1ccccc1Cn1c2c(c3ccccc31)C[C@@]1(O)C3Cc4ccc(O)c5c4C1(CCN3CC1CC1)[C@H]2O5 (some centres not stated)
- IC50 ratio [8]: 51.2
- Selectivity [1]: 51
- IC50 ratio [2]: 25.5
- IC50 ratio [3]: 0.5
- IC50 ratio [4]: 50.7
- Selectivity [5]: 51
- IC50 ratio [6]: 0.7

Structure (SMILES): O=C(CBr)Nc1ccccc1Cn1c2c(c3ccccc31)C[C@@]1(O)C3Cc4ccc(O)c5c4C1(CCN3CC1CC1)[C@H]2O5 (some centres not stated)
- Selectivity [1]: 21
- IC50 ratio [2]: 13
- IC50 ratio [3]: 1.1
- IC50 ratio [4]: 35
- Selectivity [5]: 33
- IC50 ratio [6]: 1.7

Structure (SMILES): Oc1ccc2c3c1O[C@H]1c4c(c5ccccc5n4Cc4ccccc4N=C=S)C[C@@]4(O)C(C2)N(CC2CC2)CCC314 (some centres not stated)
- IC50 ratio [7]: 216
- IC50 ratio [8]: 23
- Ki [9]: 151 nM
- Ki [10]: 615 nM
- ED50 ratio [11]: 8.8
- Selectivity [12]: 308
- ED50 ratio [13]: 1.1
- Selectivity [1]: 57
- IC50 ratio [2]: 39
- Selectivity [14]: 76
- IC50 ratio [3]: 1.3
- IC50 ratio [4]: 57
- Selectivity [5]: 45
- ED50 ratio [15]: 1.4
- Selectivity [16]: 1.3
- ED50 ratio [17]: 19.4
- IC50 ratio [6]: 0.6
- Selectivity [18]: 0.5

Structure (SMILES): O=C(CBr)Nc1ccc(Cn2c3c(c4ccccc42)C[C@@]2(O)C4Cc5ccc(O)c6c5C2(CCN4CC2CC2)[C@H]3O6)cc1 (some centres not stated)
- IC50 ratio [7]: 1.4
- IC50 ratio [8]: 3.6
- Selectivity [1]: 30
- IC50 ratio [2]: 12
- IC50 ratio [3]: 0.9
- IC50 ratio [4]: 30
- Selectivity [5]: 30
- IC50 ratio [6]: 0.7

Structure (SMILES): Oc1ccc2c3c1O[C@H]1c4c(c5ccccc5n4Cc4ccccc4)C[C@@]4(O)C(C2)N(CC2CC2)CCC314 (some centres not stated)
- ED50 ratio [11]: 11.1
- ED50 ratio [13]: 1
- Selectivity [1]: 131
- IC50 ratio [3]: 0.4
- IC50 ratio [4]: 208
- Selectivity [5]: 208
- ED50 ratio [15]: 3.2
- Selectivity [16]: 3.2
- ED50 ratio [17]: 1.5
- IC50 ratio [6]: 1.6
- Selectivity [18]: 7.4

Structure (SMILES): Oc1ccc2c3c1O[C@H]1c4c(c5ccccc5n4Cc4cccc(N=C=S)c4)C[C@@]4(O)C(C2)N(CC2CC2)CCC314 (some centres not stated)
- Ki [9]: 66.2 nM
- Ki [10]: 104 nM
- ED50 ratio [11]: 4.1
- Selectivity [12]: 5
- ED50 ratio [13]: 1.1
- Selectivity [14]: 16
- IC50 ratio [3]: 1.2
- ED50 ratio [15]: 1.9
- Selectivity [16]: 1.7
- ED50 ratio [17]: 3.5
- IC50 ratio [6]: 0.8
- Selectivity [18]: 1.2

Structure (SMILES): O=C(CBr)Nc1cccc(Cn2c3c(c4ccccc42)C[C@@]2(O)C4Cc5ccc(O)c6c5C2(CCN4CC2CC2)[C@H]3O6)c1 (some centres not stated)
- IC50 ratio [8]: 44
- Ki [9]: 15.3 nM
- Ki [10]: 8.8 nM
- ED50 ratio [11]: 6.9
- Selectivity [12]: 463
- ED50 ratio [13]: 1
- Selectivity [1]: 135
- IC50 ratio [2]: 51
- Selectivity [14]: 805
- IC50 ratio [3]: 0.9
- IC50 ratio [4]: 511
- Selectivity [5]: 511
- ED50 ratio [15]: 2.4
- Selectivity [16]: 2.4
- ED50 ratio [17]: 2.8
- IC50 ratio [6]: 3.8
- Selectivity [18]: 2.5

Structure (SMILES): Oc1ccc2c3c1O[C@H]1c4c(c5ccccc5n4Cc4ccc(N=C=S)cc4)C[C@@]4(O)C(C2)N(CC2CC2)CCC314 (some centres not stated)
- IC50 ratio [8]: 6.7
- Ki [9]: 289 nM
- Ki [10]: 245 nM
- ED50 ratio [11]: 4.2
- Selectivity [12]: 46
- ED50 ratio [13]: 1.1
- Selectivity [1]: 25
- IC50 ratio [2]: 20
- Selectivity [14]: 55
- IC50 ratio [3]: 0.6
- IC50 ratio [4]: 18
- Selectivity [5]: 18
- ED50 ratio [15]: 3.8
- Selectivity [16]: 3.5
- ED50 ratio [17]: 2.5
- IC50 ratio [6]: 1.3
- Selectivity [18]: 1.7

Structure (SMILES): CC(=O)Nc1cccc(Cn2c3c(c4ccccc42)C[C@@]2(O)C4Cc5ccc(O)c6c5C2(CCN4CC2CC2)[C@H]3O6)c1 (some centres not stated)
- IC50 ratio [8]: 16
- Selectivity [1]: 31
- IC50 ratio [2]: 18
- IC50 ratio [3]: 0.9
- IC50 ratio [4]: 33
- Selectivity [5]: 31
- IC50 ratio [6]: 5.3

Source: ChEMBL document CHEMBL1128299, “Electrophilic N-benzylnaltrindoles as delta opioid receptor-selective antagonists” (J Med Chem, 1995)
